Assays:
[1] = Drug metabolism in human KB cells assessed as protoporphyrin 9 formation at 500 uM preincubated for 1 hr at 4 degC followed by compound washout and subsequent incubation for 4 hrs at 37 degC by fluorescence spectrometer; type: ADME, cell-based
How it was run: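 KB cells exposed 1 h to 500 μM prodrug in clear medium at either 4 °C or 37 °C, plates foil-wrapped. Compound then removed, PBS rinse, fresh medium, both plates 4 h at 37 °C. PpIX read in wells at 405/635 nm after subtracting untreated wells.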

[2] = test system: KB; assay: Phototoxicity in human KB cells assessed as reduction in cell viability preincubated for 4 hrs followed by irradiation with blue light at 2.5 J/cm2 and subsequent incubation for 18 hrs measured after 24 hrs post treatment by MTT assay; type: functional; details: for CC50: light or radiation study, read-out: LD50 (the source's name)
How it was run: (§1)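 Cells seeded ~5 × 10^4 per well, grown 48 h, washed with PBS, then 4 h with compound (five concentrations within 1–100 μM, triplicate, three untreated control wells per plate). Irradiated with blue light, peak ~420 nm, 2.5 J/cm². Medium replaced, cells kept a further 18 h. MTT read at A570 24 h after treatment; survival expressed as percentage of control. LD50 taken from two sets of experiments.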

[3] = test system: MCF7; assay: Phototoxicity in human MCF7 cells assessed as reduction in cell viability preincubated for 4 hrs followed by irradiation with blue light at 2.5 J/cm2 and subsequent incubation for 18 hrs measured after 24 hrs post treatment by MTT assay; type: functional; details: for CC50: MCF7, light or radiation study, read-out: LD50 (the source's name); how it was run: as §1
[4] = test system: MCF7R; assay: Phototoxicity in human doxorubicin resistant MCF7/R cells assessed as reduction in cell viability preincubated for 4 hrs followed by irradiation with blue light at 2.5 J/cm2 and subsequent incubation for 18 hrs measured after 24 hrs post treatment by MTT assay; type: functional; details: for CC50: light or radiation study, read-out: LD50 (the source's name); how it was run: as §1
[5] = test system: CNE-2; assay: Phototoxicity in human CNE2 cells assessed as reduction in cell viability preincubated for 4 hrs followed by irradiation with 6 J/cm2 light dose measured after 24 hrs by MTT assay; type: functional
[6] = test system: KB; assay: Dark toxicity against human KB cells at 200 uM preincubated for 4 hrs followed by compound washout measured after 24 hrs by MTT assay; type: cell-based
How it was run: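 Dark toxicity in KB cells: 200 μM compound for 4 h with no light, removed, cells kept 24 h. Viability by MTT (2 h, A570 after DMSO solubilisation), given as % of untreated controls. Triplicate.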

[7] = Drug metabolism in human doxorubicin resistant MCF7/R cells assessed as formation of protoporphyrin 9 at 100 uM after 6 hrs by fluorescence spectrometer; type: ADME, cell-based; details: mcf7r
How it was run: (§2)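 MCF-7R monolayers exposed 6 h at 37 °C to ALA, conjugates or ALA hexyl/octyl esters at 1–100 μM in serum-free medium. PpIX emission at 635 nm (405 nm excitation; spectra 600–750 nm) read in wells. Untreated controls subtracted; mean of triplicates in arbitrary units.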

[8] = test system: KB; assay: Dark toxicity against human KB cells assessed as cell survival at 100 uM after 24 hrs by MTT assay; type: cell-based
[9] = Drug metabolism in human KB cells assessed as formation of protoporphyrin 9 after 2 to 24 hrs by fluorescence spectrometer; type: ADME, cell-based
How it was run: (§3)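 KB monolayers (48 h after seeding ~5×10^4/well) washed, then given prodrug or ALA at 50 μM in serum-free medium at 37 °C. PpIX fluorescence read in wells at 2, 4, 6 and 24 h, excitation 405 nm, emission 635 nm. Untreated wells subtracted for autofluorescence; mean intensity in arbitrary units, triplicate.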

[10] = Drug metabolism in human KB cells assessed as formation of protoporphyrin 9 at 100 uM after 6 to 24 hrs by fluorescence spectrometer; type: ADME, cell-based
How it was run: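 Time course in KB cells at 37 °C after 100 μM conjugate, ALA, or 1:1 ALA + HPO mixture in serum-free medium. Well PpIX fluorescence read at 405 nm excitation / 635 nm emission, control autofluorescence subtracted, triplicate means.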

[11] = Drug metabolism in human KB cells assessed as formation of protoporphyrin 9 preincubated for 2 hrs followed by compound washout measured after 24 hrs by HPLC-based fluorescence analysis; type: ADME, cell-based
How it was run: (§4)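 Cells given ALA or conjugate for 2 h at 37 °C, then fresh medium without compound. At 24 h, lysed in CelLytic (15 min, room temperature), scraped and spun 1800g for 10 min. Supernatant PpIX read by fluorescence at 405/635 nm and normalised per mg protein (BCA). Untreated blanks subtracted.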

[12] = Drug metabolism in human doxorubicin resistant MCF7/R cells assessed as formation of protoporphyrin 9 preincubated for 2 hrs followed by compound washout measured after 24 hrs by HPLC-based fluorescence analysis; type: ADME, cell-based; details: mcf7r; how it was run: as §4
[13] = Drug metabolism in human doxorubicin resistant MCF7/R cells assessed as formation of protoporphyrin 9 at 100 uM after 6 hrs by fluorescence spectrometer relative to ALA; type: ADME, cell-based; details: mcf7r; how it was run: as §2
[14] = Drug metabolism in mouse PAM212 cells assessed as formation of protoporphyrin 9 at 0.01 mM after 6 hrs by fluorescence spectrometer relative to ALA; type: ADME, cell-based; details: pam212, 6 h, 10 µM
[15] = test system: CNE-2; assay: Phototoxicity in human CNE2 cells assessed as reduction in cell viability preincubated for 4 hrs followed by irradiation with 4 J/cm2 light dose measured after 24 hrs by MTT assay; type: functional
[16] = test system: CNE-2; assay: Potency index, ratio of ALA LD80 to test compound LD80 for phototoxicity against human CNE2 cells; type: functional
[17] = Dark toxicity against human KB cells assessed as cell survival at 100 uM after 4 hrs by MTT assay; type: cell-based; details: read-out: Survival
How it was run: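 Cells seeded ~5 × 10^4 per well, grown 48 h, washed with PBS, then exposed to compound in medium for 4 h without irradiation. Incubation then continued for 24 h after prodrug removal. Viability by MTT (1 mg/mL, 2 h), formazan dissolved in DMSO, A570, expressed as percentage of untreated control wells on the same plate. Triplicate.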

[18] = test system: KB; assay: Dark toxicity against human KB cells preincubated for 4 hrs followed by compound washout measured after 24 hrs by MTT assay; type: cell-based
How it was run: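 KB cells seeded ~5×10^4/well, grown 48 h, PBS-washed, then exposed to compound for 4 h without irradiation. Medium replaced and cells kept a further ~24 h. Survival by MTT (1 mg/mL in EMEM, 2 h), formazan dissolved in DMSO, A570, expressed as % of untreated control wells. Triplicate wells.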

[19] = Drug metabolism in human doxorubicin resistant MCF7/R cells assessed as formation of protoporphyrin 9 after 6 hrs by fluorescence spectrometer; type: ADME, cell-based; details: mcf7r; how it was run: as §2
[20] = Drug metabolism in human KB cells assessed as formation of protoporphyrin 9 at 50 uM after 2 to 24 hrs by fluorescence spectrometer; type: ADME, cell-based; how it was run: as §3
[21] = Drug metabolism in human MCF7 cells assessed as formation of protoporphyrin 9 at 50 uM after 6 hrs by fluorescence spectrometer; type: ADME, cell-based; details: mcf7, 6 h
How it was run: (§5)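 MCF-7 or MCF-7R cells incubated 6 h at 37 °C with 50 μM conjugate, or with 50 μM ALA and HPO as a 1:1 mixture, in serum-free medium. PpIX fluorescence read in wells at 405/635 nm, untreated-well values subtracted, triplicate.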

[22] = Drug metabolism in human KB cells assessed as formation of protoporphyrin 9 at 50 uM after 24 hrs by fluorescence spectrometer relative to ALA; type: ADME, cell-based; how it was run: as §3
[23] = test system: KB; assay: Phototoxicity in human KB cells assessed as cell survival at 10 uM preincubated for 4 hrs followed by irradiation with blue light at 2.5 J/cm2 and subsequent incubation for 18 hrs measured after 24 hrs post treatment by MTT assay relative to control; type: functional; details: light or radiation study, read-out: Survival; how it was run: as §1
[24] = Prodrug conversion in human KB cells assessed as accumulation of ALA at 100 uM after 2 hrs by HPLC-based fluorescence analysis relative to ALA; type: ADME, cell-based
How it was run: (§6)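 KB or MCF-7R cells incubated 2 h with 100 μM ALA or conjugate, then extracted with CelLytic. Lysate ALA derivatised with acetylacetone/ethanol/water (15/45/40) plus 10% formaldehyde at 100 °C for 10 min. Analysed by C18 HPLC with fluorescence detection (excitation 370 nm, emission 460 nm) against spiked-lysate calibration. Normalised per mg protein.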

[25] = Prodrug conversion in human doxorubicin resistant MCF7/R cells assessed as accumulation of ALA at 100 uM after 2 hrs by HPLC-based fluorescence analysis relative to ALA; type: ADME, cell-based; details: mcf7r; how it was run: as §6
[26] = Drug metabolism in human MCF7 cells assessed as formation of protoporphyrin 9 preincubated for 2 hrs followed by compound washout measured after 24 hrs by HPLC-based fluorescence analysis; type: ADME, cell-based; details: mcf7, 24 h; how it was run: as §4
[27] = Drug metabolism in human doxorubicin resistant MCF7/R cells assessed as formation of protoporphyrin 9 at 1 to 100 uM after 6 hrs by fluorescence spectrometer; type: ADME, cell-based; details: mcf7r
How it was run: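 Cells seeded ~5 × 10^4 per well and grown 48 h, washed with PBS. Then 6 h at 37 °C with 1–100 μM prodrug in serum-free medium. PpIX fluorescence read with excitation 405 nm and emission 635 nm (scan 600–750 nm, 515 nm long-pass filter). Values are mean intensity in arbitrary units after subtracting no-prodrug control wells. Triplicate.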

[28] = Drug metabolism in human doxorubicin resistant MCF7/R cells assessed as formation of protoporphyrin 9 at 50 uM after 6 hrs by fluorescence spectrometer; type: ADME, cell-based; details: mcf7r; how it was run: as §5

| SMILES | Drug metabolism [1] | Activity [2] | CC50 [2] [µM] | Activity [3] | CC50 [3] [µM] | Activity [4] | CC50 [4] [µM] | Activity [6] | Activity [8] | Drug metabolism [9] | Drug metabolism [10] | Drug metabolism [11] | Drug metabolism [12] | viability at 4 h, 100 µM [17] [%] | Activity [18] | also measured |
| --- | --- | --- | --- | --- | --- | --- | --- | --- | --- | --- | --- | --- | --- | --- | --- | --- |
| NCC(=O)CCC(=O)O [AMINOLEVULINIC ACID] | Metabolite_Notdetected | Dose-dependent effect | 124 | Dose-dependent effect | 131 | Dose-dependent effect | 122 | Non-Toxic | Non-Toxic | – | – | – | – | – | – | LD80 [5]: 0.75 mM; Drug metabolism [7]: Metabolite_Detected |
| CCc1c(O)c(=O)ccn1CCOCCOCCOC(=O)CCC(=O)CN.Cl | Metabolite_Detected | Dose-dependent effect | 19.6 | Dose-dependent effect | 15.8 | Dose-dependent effect | 11.3 | Non-Toxic | Non-Toxic | Metabolite_Detected | Metabolite_Detected | Metabolite_Detected | Metabolite_Detected | – | – | fold change (FC) [13]: 20 |
| COC(=O)CCC(=O)CNC(=O)[C@H](Cc1ccccc1)NC(C)=O | – | – | – | – | – | – | – | – | – | – | – | – | – | – | – | fold change (FC) [14]: 5 |
| CCCCCCOC(=O)CCC(=O)CN [HEXAMINOLEVULINATE] | – | Dose-dependent effect | 2.6 | Dose-dependent effect | 9.3 | Dose-dependent effect | 8.4 | – | – | Metabolite_Detected | – | – | – | 9 | Toxic | LD80 [15]: 0.03 mM; Ratio [16]: 40 |
| CCCCCCCCOC(=O)CCC(=O)CN | – | – | – | – | – | – | – | – | – | – | – | – | – | 14 | Toxic | – |
| CCc1c(O)c(=O)ccn1CCCCCCCCOC(=O)CCC(=O)CN.Cl.Cl | Metabolite_Detected | Dose-dependent effect | 3.1 | Dose-dependent effect | 10.9 | Dose-dependent effect | 4.2 | Non-Toxic | Non-Toxic | – | Metabolite_Detected | Metabolite_Detected | Metabolite_Detected | – | – | Drug metabolism [19]: Dose-dependent effect; Drug metabolism [20]: Metabolite_Detected; Drug metabolism [21]: Metabolite_Detected; fold change (FC) [22]: 8; viability at 10 µM [23]: < 6%; fold change (FC) [24]: 6; fold change (FC) [25]: 6; Drug metabolism [26]: Metabolite_Detected; Flu intensity [27]: 2 to 25 a.u.; Drug metabolism [28]: Metabolite_Detected |

Source: ChEMBL document CHEMBL4049424, “Hydroxypyridinone and 5-Aminolaevulinic Acid Conjugates for Photodynamic Therapy” (J Med Chem, 2017)
